This is a sample that favours compounds with a hit; in the whole collection about 12% have one here.
ABCG2 block – ABCG2 efflux pump inhibitors, primary screen, multiplex with ABCB1, IgMXP3 cells, flow cytometry. Broad substrate specificity ATP-binding cassette transporter ABCG2 (Homo sapiens), Q9UNQ0. JC-1 efflux. inhibition, % at 6.6 µM. hit rate 0.1% among 190,000. AID 1325, 2008;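 active = inhibition above 80%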
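Test system: IgMXP3 (ABCG2) plus far-red-tagged CCRF-Adr (ABCB1) cells / Amount: 3 million cells/mL in well / Reagent: JC-1 transporter substrate / Timing: 10 min compound exposure, 25 °C / Signal: flow cytometry, 530 nm JC-1 signal / Read-out: percent efflux inhibition, scaled nicardipine 100% to DMSO 0% / Benchmarks: nicardipine as high control, DMSO as low control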
L major viab – Leishmania major promastigote growth inhibition, primary screen | AID 1063, 2008 | inhibition, % at 10 µM | hit rate 9% among 200,000 | Leishmania major promastigotes, resazurin fluorescence viability; in the data active = inhibition above about 50%;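 note: promastigotes grown with compound for 44 hours at 28 °C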
ABCB1 block – ABCB1 efflux pump inhibitors, primary screen, cell-based, multiplex, flow cytometry, ABCG2 counter-screen; ATP-dependent translocase ABCB1 (Homo sapiens), P08183; CCRF-Adr cells, JC-1 efflux; inhibition, % at 6.6 µM; hit rate 0.067% among 190,000; AID 1326, 2008; in the data active = inhibition above about 40%;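 note: higher value means more JC-1 retained so stronger ABCB1 efflux block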
Target sequence (P08183 whole entry, looked up): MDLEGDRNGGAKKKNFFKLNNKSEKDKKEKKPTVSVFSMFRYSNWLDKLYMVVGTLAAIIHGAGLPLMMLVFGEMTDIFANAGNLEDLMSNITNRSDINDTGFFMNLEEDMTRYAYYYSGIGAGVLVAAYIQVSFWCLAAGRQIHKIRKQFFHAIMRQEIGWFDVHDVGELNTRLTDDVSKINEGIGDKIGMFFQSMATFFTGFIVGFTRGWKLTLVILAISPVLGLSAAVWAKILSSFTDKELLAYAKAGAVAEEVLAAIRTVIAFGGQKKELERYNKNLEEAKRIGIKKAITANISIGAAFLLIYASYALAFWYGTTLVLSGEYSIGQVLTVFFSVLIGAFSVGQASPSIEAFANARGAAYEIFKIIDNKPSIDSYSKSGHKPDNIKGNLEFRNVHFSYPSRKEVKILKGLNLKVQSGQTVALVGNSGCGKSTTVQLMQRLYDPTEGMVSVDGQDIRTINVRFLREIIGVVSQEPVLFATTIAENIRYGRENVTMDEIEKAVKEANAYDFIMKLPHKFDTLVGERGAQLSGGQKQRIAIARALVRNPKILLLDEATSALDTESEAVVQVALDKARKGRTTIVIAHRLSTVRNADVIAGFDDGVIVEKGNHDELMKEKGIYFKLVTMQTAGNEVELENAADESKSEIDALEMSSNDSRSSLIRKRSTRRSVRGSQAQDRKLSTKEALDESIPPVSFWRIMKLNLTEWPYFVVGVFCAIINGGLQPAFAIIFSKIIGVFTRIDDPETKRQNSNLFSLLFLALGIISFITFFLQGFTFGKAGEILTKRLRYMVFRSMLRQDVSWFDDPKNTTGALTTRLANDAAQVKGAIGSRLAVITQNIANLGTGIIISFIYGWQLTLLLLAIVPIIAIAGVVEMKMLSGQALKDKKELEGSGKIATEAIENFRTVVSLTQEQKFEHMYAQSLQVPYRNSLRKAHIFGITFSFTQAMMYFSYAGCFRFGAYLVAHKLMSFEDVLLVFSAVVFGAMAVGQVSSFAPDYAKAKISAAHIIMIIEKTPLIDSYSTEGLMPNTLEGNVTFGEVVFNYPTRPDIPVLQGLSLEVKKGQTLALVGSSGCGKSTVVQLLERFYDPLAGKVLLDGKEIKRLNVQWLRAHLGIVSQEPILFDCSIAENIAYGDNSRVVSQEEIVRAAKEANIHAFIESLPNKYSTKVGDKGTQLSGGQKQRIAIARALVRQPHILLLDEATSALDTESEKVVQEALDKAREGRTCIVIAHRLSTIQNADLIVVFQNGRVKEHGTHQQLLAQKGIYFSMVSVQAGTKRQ
RAM network inh – inhibitors of the yeast RAM network, primary screen, dse1pr::URA3 reporter, 5-FOA selection; S. cerevisiae dse1pr::URA3 reporter, 5-FOA growth OD615, 2 d; analog-sensitive cbk1-as2 kinase mutant strain; AID 868, 2007; inhibition, % at 50 µM; hit rate 1.8% among 190,000;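 active = inhibition above a set limit, 3 SD over mean compound inhibition, cut at about 8.4% in these data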;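 note: inhibition rescues growth on 5-FOA so higher OD means more RAM inhibition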
WT yeast gro inh – growth inhibition of WT strain, primary screen, mitochondrial fusion inhibitor project, WT and mutant strains, chemical genetic; hit rate 2.1% among 190,000; AID 1362, 2008; inhibition, % at 10 µM; mitochondrial fusion phenotypic screen; in the data active = inhibition above about 58%; tested in S. cerevisiae
Hits are given with their value; - = inactive; . = not tested or not shown.

SMILES	ABCG2 block	L major viab	ABCB1 block	RAM network inh	WT yeast gro inh
CCOc1ccc(NC(=O)Nc2ccc3c(c2)N(C)C(=O)CS3)cc1	-	-	-	11.1	-
CCCCNC(=O)C1=C(N)C(C(=O)Nc2ccc(C)c(S(=O)(=O)N3CCCCC3)c2)SC1=Nc1ccc(C)cc1C (centres undefined)	-	-	-	-	60.2
O=C(CSCc1ccco1)Nc1cc(C(F)(F)F)ccc1N1CCOCC1	-	-	-	9.1	-
CCCCCCCN=CC1=C(O)CC(c2ccccc2)CC1=O (centres undefined)	-	-	-	-	-
Cc1cc(C)c2c3c(sc2n1)C(c1cccc(F)c1)C(C#N)=C(N)O3 (centres undefined)	-	88.9	-	-	-
Cc1noc(C)c1COC(=O)c1cc(F)c(F)cc1Cl	-	-	-	-	-
CN(/C=C/C(=C\C=[N+](C)c1ccccc1)OCCCS(=O)(=O)[O-])c1ccccc1	-	-	-	-	-
Cc1ccc(C(=O)Nc2ccc(C(=O)N/N=C/c3c[nH]c4ccccc34)cc2)cc1	-	73	-	-	-
Cc1cc(C(=O)Nc2sc3c(c2C#N)CCCC3)no1	-	-	-	-	-
Cc1cc(C)c2[nH]c(=O)c(C(c3nnnn3C(C)(C)C)N(Cc3ccco3)CC3CCCO3)cc2c1 (centres undefined)	-	-	-	-	-
CC(C)C(=O)NC(=S)Nc1ccc(S(=O)(=O)N2CCN(C)CC2)cc1	-	87	-	-	-
C#CCn1c(S(=O)(=O)Cc2ccc(F)cc2)nc(-c2ccccc2)c1-c1ccccc1	-	96	-	-	-
O=C(NCC(=O)N(Cc1ccc(F)cc1)C(C(=O)NC1CCCC1)c1ccco1)c1ccco1 (centres undefined)	-	-	-	-	-
O=C(O)CN(c1ccc2c(c1)OCCO2)S(=O)(=O)c1ccccc1	-	-	-	-	-
O=C(NCCCN1CCN(c2cccc(Cl)c2)CC1)c1ccc(N2CCCC2=O)cc1	-	97	-	-	-
COc1cc(C(C)=O)ccc1OCCN1CCC(Cc2ccccc2)CC1	-	89.8	-	-	-
O=C(/C=C/c1ccc(Cl)cc1)N1CCN(c2ccccn2)CC1	-	-	-	-	-
COCCCNC(=S)Nc1cccc2ncccc12	-	-	-	-	-
O=C(Nc1ccc2oc(-c3ccccc3F)nc2c1)c1ccc2c(c1)OCCO2	-	66	-	-	-
CC1CCCN(CCCNC(=O)c2cc3c(Cl)nc4ccccc4c3s2)C1 (centres undefined)	-	99.7	-	-	-
COc1ccc(/C=C(/C(=O)NCc2ccccc2)c2ccccc2)cc1	-	92	-	11	-
CC(C)CCNC(=O)c1sc2ccc(S(=O)(=O)N3CCCCC3)cc2c1N	-	-	-	-	-
CSCCC(NC(C)=O)C(=O)Oc1ccc2c3c(c(=O)oc2c1)CCCC3 (centres undefined)	-	-	-	-	-
C=CCn1c(=NC(=O)c2ccc(S(=O)(=O)N3CCCc4ccccc43)cc2)sc2cc(S(N)(=O)=O)ccc21	-	100	-	-	-
COc1ccc2nc3sc(C(=O)NCCN4CCc5ccccc5C4)cc3cc2c1	-	-	-	-	-
SMILES	ABCG2 block	L major viab	ABCB1 block	RAM network inh	WT yeast gro inh
O=C1CN(C(=O)COC(=O)CNS(=O)(=O)/C=C/c2ccccc2)c2ccccc2N1	-	-	-	-	-
CNS(=O)(=O)c1cc(N(C)S(=O)(=O)c2ccc(C)cc2)c(C)cc1C	-	-	-	10	-
O=C(C1=C[C@@H](c2ccccc2)C[C@@H](OCc2ccc(CO)cc2)O1)N1CCCCCCC1	-	-	-	-	-
O=C(Nc1ccc2c(c1)OCO2)c1ccccc1SCC(=O)N1CCCC1	-	-	-	-	65
CCCN1CCC(N2CCN(c3cccc(C(F)(F)F)c3)CC2)CC1	-	100.2	-	-	-
O=C(Cc1ccc(Cl)cc1)Oc1cccc2cccnc12	-	97.3	-	-	-
CCC(C)NCCOCCOc1ccc(C)cc1Br (centres undefined)	-	89.8	-	-	-
COCCC(=O)N(Cc1ccc2c(c1)OCO2)C(C(=O)NC1CCCCC1)c1ccncc1 (centres undefined)	-	-	-	-	-
COc1ccc(NC(=S)N(Cc2ccc(N(C)C)cc2)Cc2ccco2)cc1	-	-	-	-	-
CC(C)Oc1cccc(C(=O)NC(=S)Nc2cccnc2)c1	-	-	-	-	-
COc1ccc(OC)c(NC(=O)COC(=O)/C=C/c2ccc(Cl)cc2)c1	-	-	-	-	-
Cc1noc(C)c1S(=O)(=O)N1CCCC(C(=O)N2CCN(C3CCCCC3)CC2)C1 (centres undefined)	-	93	-	-	-
Cc1c(Cl)cccc1NC(=S)NCc1ccccc1	.	72	.	.	.
Cc1cc(N2CCCCC2)nc(-c2ccc(Br)cc2)n1	-	-	-	-	66
COc1ccc(CN2CCN(CCC(C)C)C(CCO)C2)cc1Cn1cccn1 (centres undefined)	-	-	-	-	-
O=C(COc1ccc(Cl)cc1)NCCSCc1cccc(Cl)c1	-	-	-	-	79
Cc1cccc(C)c1NC(=O)COC(=O)c1c2c(nc3ccccc13)/C(=C\c1ccc3c(c1)OCO3)CCC2	-	83.0	-	-	-
Cc1nc2ccccc2nc(C)c1=NOCc1ccccc1Cl	-	-	-	-	-
COc1ccc(C2=NCCn3cccc32)c(OC)c1	-	-	-	-	-
O=C(c1ccc2c3c(cccc13)CC2)C1CCCN(Cc2ccncc2)C1 (centres undefined)	-	97.0	-	-	-
COc1cccc(OCCNC(=O)c2cccc(OC)c2)c1	-	-	-	-	-
COc1cc(S(=O)(=O)n2ccnc2)ccc1Br	-	-	-	-	-
Cc1ccc(OCC(=O)N2CCN(c3nnc(-c4ccccc4)c4ccccc34)CC2)cc1	-	89	-	-	-
Cc1cc(C)cc(NC(=O)C(=S)NCc2ccccc2)c1	-	-	-	-	-
Cc1ccccc1-c1noc(C23CC4CC(CC(C4)C2)C3)n1	-	-	-	-	81
SMILES	ABCG2 block	L major viab	ABCB1 block	RAM network inh	WT yeast gro inh
COC(=O)Cc1ccc(NC(=S)NCc2cccc(OC)c2)cc1	-	-	-	-	-
Cc1cc(C)cc(NC(=O)c2ccc3nc[nH]c3c2)c1	-	86	-	-	-
Cc1cccc(NC(=O)CSc2nnc(CNC(=O)c3ccc(S(=O)(=O)N(C)C)cc3)n2-c2cccc(C)c2)c1	-	72.1	-	-	-
Clc1ccc(COn2c(-c3ccccc3)nc3ccccc32)cc1	-	-	-	-	-
O=c1[nH]cnc2c1c(-c1ccccc1)cn2-c1ccc(Br)cc1	-	-	-	-	70.9
COc1ccc(N2CCN(C(=O)c3cccc(Br)c3)CC2)c([N+](=O)[O-])c1	-	-	-	-	-
COc1cccc(-c2cnc(NCc3cc(Cl)ccc3O)n2C)c1	-	63	-	-	-
CC(C)CCN1CCN(Cc2cccn2-c2ccc(Cl)cn2)CC1CCO (centres undefined)	-	73	-	-	-

Bioassay records from PubChem BioAssay.
